For the assay, the target named is T1, DMT1 (SLC11A2) (Homo sapiens, UniProt P49281).
T1 sequence (P49281 1-568): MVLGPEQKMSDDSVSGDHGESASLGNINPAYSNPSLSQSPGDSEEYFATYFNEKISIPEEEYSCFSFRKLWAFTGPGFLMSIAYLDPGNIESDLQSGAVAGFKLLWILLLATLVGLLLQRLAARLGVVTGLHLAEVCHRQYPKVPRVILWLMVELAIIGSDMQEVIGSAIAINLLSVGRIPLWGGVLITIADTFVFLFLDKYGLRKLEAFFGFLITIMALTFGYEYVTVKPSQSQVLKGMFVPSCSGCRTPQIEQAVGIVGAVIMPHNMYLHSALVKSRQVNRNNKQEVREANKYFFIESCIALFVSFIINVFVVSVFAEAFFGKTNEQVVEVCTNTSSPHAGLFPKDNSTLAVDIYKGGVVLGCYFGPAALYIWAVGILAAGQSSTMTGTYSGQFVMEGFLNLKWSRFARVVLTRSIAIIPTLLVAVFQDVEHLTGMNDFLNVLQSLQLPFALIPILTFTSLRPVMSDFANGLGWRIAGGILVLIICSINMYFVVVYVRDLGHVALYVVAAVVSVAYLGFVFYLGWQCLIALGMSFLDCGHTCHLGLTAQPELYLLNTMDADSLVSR
The assay is described as follows: Radioactive 55Fe uptake assay in HEK293 cells stably overexpressing DMT1. The assay is classed as cell-based. Summed up:
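HEK293 cells stably expressing human DMT1 (pIRES2 DsRed-Express2, geneticin 500 μg/mL) were seeded at 50,000 cells/well for 24 h. Cells were preincubated 5 min in uptake buffer, pH 5.5, with a range of test compound. ⁵⁵Fe²⁺ (1 μM) with ascorbate and unlabelled Fe²⁺ was then added for 15 min at room temperature. After ice-cold washes, uptake was read by scintillation counting as % of DMSO control. IC50 came from a 4-parameter logistic fit (two experiments in triplicate), and LE was derived from IC50.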

What is called IC50 is the concentration at which inhibition is half-maximal. Regarding `CC1CCc2sc(C(=O)O)cc2C1` (centres unmarked) [compound 2], the IC50 came out at 525 ± 65 µM. Where the note is “from DMT1 IC50”, the “ligand efficiency LE” value is recorded as 0.35 kcal^.mol^−1.
